Results taken from ChEMBL document CHEMBL1127367, “Antiproliferative properties of polyamine analogues: a structure-activity study” (J Med Chem, 1994).

Experiments:
L1210 [1] = assay: (§1) Compound was evaluated for its impact on spermine levels uM; format: functional, Mus musculus
[2] = molecular target: Spermidine/spermine N(1)-acetyltransferase (SAT) (Mus musculus) (UniProt Q6P8J2+P48026); assay: […] spermidine/spermine N1-Acetyltransferase (SSAT) activity; format: functional; parameters: concentration or dose not given beside the values
Spermidine/spermine N(1)-acetyltransferase (SAT) (Mus musculus), sequence (P48026 whole entry, looked up): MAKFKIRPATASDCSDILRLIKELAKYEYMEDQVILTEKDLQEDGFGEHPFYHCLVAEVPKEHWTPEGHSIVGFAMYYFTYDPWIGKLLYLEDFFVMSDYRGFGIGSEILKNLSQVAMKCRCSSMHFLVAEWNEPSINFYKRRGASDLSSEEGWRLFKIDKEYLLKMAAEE
Spermidine/spermine N(1)-acetyltransferase (SAT) (Mus musculus), sequence (Q6P8J2 whole entry, looked up): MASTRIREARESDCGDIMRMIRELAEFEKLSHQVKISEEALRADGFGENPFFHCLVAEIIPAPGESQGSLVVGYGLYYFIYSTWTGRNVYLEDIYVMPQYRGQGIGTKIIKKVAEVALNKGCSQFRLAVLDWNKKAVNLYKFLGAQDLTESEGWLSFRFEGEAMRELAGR

L1210 [3] = assay: Compound was evaluated for its impact on spermidine levels after 48 hr at concentration 1.5 uM; format: functional, Mus musculus
Procedure, shortened: (§2)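 L1210 suspension cultures were grown in RPMI-1640 with 10% NuSerum, 2% HEPES-MOPS and 1 mM aminoguanidine (37 °C, 5% CO2). Log-phase cells were treated for 48 h, then washed twice in cold RPMI-1640 and pelleted. Pellets were extracted with 0.6 N perchloric acid, and supernatants were held at −20 °C until HPLC. Polyamine levels are given as % of untreated controls.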

L1210 [4] = assay: Compound was evaluated for its impact on putrescine (Put) levels after 48 hr at concentration 0.3 uM; format: functional, Mus musculus; procedure, shortened: as §2
L1210 [5] = assay: as §1; format: functional, Mus musculus; remark: listed apart in the source
L1210 [6] = assay: Compound was evaluated for its impact on spermidine levels after 48 hr at concentration 0.3 uM; format: functional, Mus musculus; procedure, shortened: as §2
L1210 [7] = assay: Compound level in L1210 cells after 48 hours of incubation at initial concentration of 0.3 uM is expressed as nmol/10e6 cells; format: functional, Mus musculus
Procedure, shortened: (§3)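 Murine L1210 leukemia cells were kept in logarithmic growth as a suspension in RPMI-1640 with 10% NuSerum, 2% HEPES-MOPS buffer and 1 mM aminoguanidine, at 37 °C under 5% CO2. Log-phase cells were exposed to the analogue for 48 h. Intracellular analogue content is reported per 10^6 cells.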

L1210 [8] = assay: In vitro inhibition of L1210 growth after 96 hours.; format: functional, cell-based; details: Mus musculus, L1210, 96 h
Procedure, shortened: (§4)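 Log-phase L1210 cultures (0.5–1.0 × 10^5 cells/mL) treated with analogue diluted in sterile water and filter-sterilized. After 48 h, cells were reseeded and grown a further 48 h for the 96 h point. Cells counted by Coulter counter. % growth = (treated − inoculum)/(untreated − inoculum) × 100.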

L1210 [9] = assay: Inhibition of radiolabeled spermidine uptake into L1210 cells in vitro.; format: functional, cell-based, Mus musculus
L1210 [10] = assay: Compound was evaluated for its impact on putrescine (Put) levels after 48 hr at concentration 1.5 uM; format: functional, Mus musculus; procedure, shortened: as §2
[11] = molecular target: T1, Ornithine decarboxylase (Mus musculus) (UniProt P00860); assay: Inhibition of ornithine decarboxylase (ODC) activity; format: functional; parameters: concentration or dose not given beside the values
T1 sequence (whole entry): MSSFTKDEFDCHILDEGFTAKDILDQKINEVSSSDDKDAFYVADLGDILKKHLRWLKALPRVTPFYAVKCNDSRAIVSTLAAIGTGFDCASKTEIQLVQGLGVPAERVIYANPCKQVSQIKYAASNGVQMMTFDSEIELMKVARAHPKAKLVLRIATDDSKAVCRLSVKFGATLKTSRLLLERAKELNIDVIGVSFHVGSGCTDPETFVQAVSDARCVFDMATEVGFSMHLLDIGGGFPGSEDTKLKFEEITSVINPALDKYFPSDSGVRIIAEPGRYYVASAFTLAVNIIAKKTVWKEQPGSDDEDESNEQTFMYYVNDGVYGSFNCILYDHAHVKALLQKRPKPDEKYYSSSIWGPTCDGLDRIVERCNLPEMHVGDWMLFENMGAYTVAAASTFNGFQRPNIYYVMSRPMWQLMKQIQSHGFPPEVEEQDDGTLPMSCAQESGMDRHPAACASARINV

L1210 [12] = assay: Compound level in L1210 cells after 48 hours of incubation at initial concentration of 1.5 uM is expressed as nmol/10e6 cells; format: functional, Mus musculus; procedure, shortened: as §3
L1210 [13] = assay: In vitro inhibition of L1210 growth after 48 hours.; format: functional, cell-based; details: Mus musculus, L1210, 48 h; procedure, shortened: as §4
[14] = test system: S-adenosylmethionine decarboxylase (Mus musculus); assay: Effect of compound on S-Adenosyl-methionine decarboxylase (AdoMetDC) activity expressed as percent of untreated control for (AdoMetDC) (1 uM at 6 hr)
L1210 [15] = assay: Compound level in L1210 cells after 48 hours of incubation at initial concentration of 30 uM is expressed as nmol/10e6 cells; format: functional, Mus musculus; procedure, shortened: as §3
[16] = molecular target: T2, S-adenosylmethionine decarboxylase proenzyme 1 (Mus musculus) (UniProt P0DMN7); assay: Inhibition of S-Adenosyl-methionine decarboxylase (AdoMetDC) activity; format: functional; parameters: concentration or dose not given beside the values
T2 sequence (whole entry): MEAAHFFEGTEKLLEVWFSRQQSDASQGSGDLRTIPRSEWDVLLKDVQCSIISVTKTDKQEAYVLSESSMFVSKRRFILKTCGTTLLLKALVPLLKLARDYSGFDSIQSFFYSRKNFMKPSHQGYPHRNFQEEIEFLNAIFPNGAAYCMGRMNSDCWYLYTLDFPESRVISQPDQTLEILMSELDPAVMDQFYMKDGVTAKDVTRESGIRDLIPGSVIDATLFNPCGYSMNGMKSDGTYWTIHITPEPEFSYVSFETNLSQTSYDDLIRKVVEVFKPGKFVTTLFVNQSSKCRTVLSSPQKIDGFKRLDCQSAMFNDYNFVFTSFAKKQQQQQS

L1210 [17] = assay: Compound was evaluated for its impact on spermine levels after 48 hr at concentration 150 uM; format: functional, Mus musculus
Procedure, shortened: (§5)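 Murine L1210 leukemia cells in log-phase suspension (RPMI-1640, 10% NuSerum, 2% HEPES-MOPS, 1 mM aminoguanidine, 37 °C, 5% CO2) exposed to analogue for 48 h. Cells washed twice in cold RPMI-1640, extracted with 0.6 N perchloric acid, and polyamines quantified by HPLC. Spermine is reported as % of untreated control.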

L1210 [18] = assay: Compound level in L1210 cells after 48 hours of incubation at initial concentration of 150 uM is expressed as nmol/10e6 cells; format: functional, Mus musculus; procedure, shortened: as §3
L1210 [19] = assay: Compound was evaluated for its impact on putrescine (Put) levels after 48 hr at concentration 150 uM; format: functional, Mus musculus; procedure, shortened: as §2
L1210 [20] = assay: Compound was evaluated for its impact on spermidine levels after 48 hr at concentration 30 uM; format: functional, Mus musculus; procedure, shortened: as §2
L1210 [21] = assay: Compound was evaluated for its impact on spermine levels after 48 hr at concentration 30 uM; format: functional, Mus musculus; procedure, shortened: as §5
L1210 [22] = assay: Compound was evaluated for its impact on putrescine (Put) levels after 48 hr at concentration 30 uM; format: functional, Mus musculus; procedure, shortened: as §2
L1210 [23] = assay: Compound was evaluated for its impact on spermidine levels after 48 hr at concentration 150 uM; format: functional, Mus musculus; procedure, shortened: as §2
L1210 [24] = assay: Compound was evaluated for its impact on putrescine (Put) levels after 48 hr at concentration 15 uM; format: functional, Mus musculus; procedure, shortened: as §2
L1210 [25] = assay: Compound level in L1210 cells after 48 hours of incubation at initial concentration of 3 uM is expressed as nmol/10e6 cells; format: functional, Mus musculus; procedure, shortened: as §3
L1210 [26] = assay: Compound was evaluated for its impact on spermidine levels after 48 hr at concentration 3 uM; format: functional, Mus musculus; procedure, shortened: as §2
L1210 [27] = assay: Compound was evaluated for its impact on spermine levels after 48 hr at concentration 3 uM; format: functional, Mus musculus; procedure, shortened: as §5
L1210 [28] = assay: Compound was evaluated for its impact on putrescine (Put) levels after 48 hr at concentration 3 uM; format: functional, Mus musculus; procedure, shortened: as §2
L1210 [29] = assay: Compound was evaluated for its impact on spermine levels after 48 hr at concentration 15 uM; format: functional, Mus musculus; procedure, shortened: as §5
L1210 [30] = assay: Compound level in L1210 cells after 48 hours of incubation at initial concentration of 15 uM is expressed as nmol/10e6 cells; format: functional, Mus musculus; procedure, shortened: as §3
L1210 [31] = assay: Compound was evaluated for its impact on spermidine levels after 48 hr at concentration 15 uM; format: functional, Mus musculus; procedure, shortened: as §2

CCNCCCCNCCCCCNCCCCNCC
Polyamine (L1210 [1]): 70% | Activity [2]: 120% | Polyamine (L1210 [3]): 5% | Polyamine (L1210 [4]): 44% | Polyamine (L1210 [5]): 31% | Polyamine (L1210 [6]): 61% | Activity (L1210 [7]): 0.26 | IC50 (L1210 [8]): 0.035 µM | Ki (L1210 [9]): 6 µM | Polyamine (L1210 [10]): 0% | Activity [11]: 20% | Activity (L1210 [12]): 0.72 | IC50 (L1210 [13]): 0.3 µM | Activity [14]: 39%

CCNCCCNCCCCNCCCNCC [BIS(ETHYL)SPERMINE]
Activity (L1210 [15]): 0.4 | Activity [2]: 460% | Activity [16]: 28% | Polyamine (L1210 [17]): 14% | Activity (L1210 [18]): 1.13 | Polyamine (L1210 [19]): 0% | IC50 (L1210 [8]): 0.18 µM | Ki (L1210 [9]): 1.6 µM | Polyamine (L1210 [20]): 0% | Polyamine (L1210 [21]): 12% | Activity [11]: 3% | Polyamine (L1210 [22]): 0% | Polyamine (L1210 [23]): 0% | IC50 (L1210 [13]): 30 µM

CCCNCCCNCCCCNCCCNCCC
Polyamine (L1210 [24]): 0% | Activity (L1210 [25]): 1.12 | Activity [2]: 500% | Activity [16]: 72% | Polyamine (L1210 [26]): 18% | Polyamine (L1210 [27]): 64% | Ki (L1210 [9]): 2.3 µM | Polyamine (L1210 [28]): 0% | Activity [11]: 52% | Polyamine (L1210 [29]): 43% | Activity (L1210 [30]): 1.09 | Polyamine (L1210 [31]): 9%
